Test results as given in PubChem BioAssay.
Activity calls are given as the source filed them.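 The calls were made as follows, unless noted: active = duplicate-averaged activation above buffer control mean plus 5 SD of those controls; inactive = the rest.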

Key:
[1] = thallium flux activation in parental CHO cells, counter-screen for KCNQ1 potentiator project (AID 493006); conditions: parental CHO-K1 cells, FluxOR thallium flux, at 10 µM; hits give high values;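 as to activation: fluorescence ratio of max minus min over baseline after K+ and Tl+ depolarization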
Summary of the method: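 Benchmarks – buffer and R-L3 controls · Assay system – untransfected host CHO-K1 cells with FluxOR thallium dye · Measure – fluorescence change ratio scaled 0% buffer, 100% R-L3 · Technique – kinetic thallium-flux fluorescence · Timing – overnight 37 °C plating, 90 min RT dye, 20 min compound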

[2] = molecular target: Potassium voltage-gated channel subfamily KQT member 1 (Homo sapiens) (UniProt P51787); experiment: KCNQ1 potassium channel potentiators, confirmation, FluxOR thallium flux, CHO cells, duplicates (AID 493007;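 active = potentiation averaged over duplicate wells exceeding buffer-only control mean by more than 3 SD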;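 as to outcome: cells depolarized by a potassium plus thallium sulfate stimulus after compound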); conditions: KCNQ1 cell line, FluxOR thallium flux fluorescence, at 10 µM; hits give high values, % of reference activator effect, buffer zero
Chain of Potassium voltage-gated channel subfamily KQT member 1 (Homo sapiens) (P51787 whole entry, looked up): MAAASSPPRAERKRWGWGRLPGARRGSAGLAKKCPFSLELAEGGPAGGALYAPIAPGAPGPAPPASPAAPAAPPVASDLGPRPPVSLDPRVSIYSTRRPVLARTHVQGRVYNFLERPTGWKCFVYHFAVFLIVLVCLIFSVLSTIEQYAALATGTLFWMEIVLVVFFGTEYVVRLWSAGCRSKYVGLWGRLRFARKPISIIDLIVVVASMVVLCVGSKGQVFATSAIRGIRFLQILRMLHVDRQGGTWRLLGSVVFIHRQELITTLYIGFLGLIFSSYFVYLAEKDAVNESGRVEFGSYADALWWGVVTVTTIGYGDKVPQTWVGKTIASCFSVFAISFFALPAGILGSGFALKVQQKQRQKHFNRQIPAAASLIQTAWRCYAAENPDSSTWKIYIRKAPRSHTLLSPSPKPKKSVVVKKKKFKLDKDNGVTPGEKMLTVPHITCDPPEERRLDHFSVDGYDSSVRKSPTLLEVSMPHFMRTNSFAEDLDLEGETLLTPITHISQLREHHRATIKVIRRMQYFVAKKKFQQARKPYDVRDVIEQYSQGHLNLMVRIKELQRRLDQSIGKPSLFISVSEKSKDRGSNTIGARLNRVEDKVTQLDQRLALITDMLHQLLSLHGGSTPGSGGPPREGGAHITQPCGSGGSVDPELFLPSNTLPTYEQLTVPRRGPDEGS
Summary of the method: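 Material: CHO cells stably expressing the KCNQ1 potassium channel / Times: dye 90 min then compound 20 min, both at room temperature / Detection: kinetic thallium influx fluorescence with FluxOR dye, 10 s baseline, 110 s post-stimulus / Benchmarks: buffer-only wells as 0% and R-L3 activator as 100% / Replicates: each compound tested in duplicate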

[3] = molecular target: Potassium voltage-gated channel subfamily KQT member 2 (Rattus norvegicus) (UniProt O88943); experiment: rat KCNQ2 channel potentiation, selectivity assay for KCNQ1 potentiator project, KCNQ2-CHO-K1 cells (AID 493009;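 active = mean duplicate potentiation above the buffer control mean plus 5 SD of buffer wells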;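 also: assay conditions were tuned for KCNQ1 rather than KCNQ2 modulators; signal is max minus min fluorescence divided by baseline after thallium stimulus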); conditions: FluxOR thallium flux fluorescence, at 10 µM; hits give high values, scaled: buffer 0, activator control 100
Chain of Potassium voltage-gated channel subfamily KQT member 2 (Rattus norvegicus) (O88943 whole entry, looked up): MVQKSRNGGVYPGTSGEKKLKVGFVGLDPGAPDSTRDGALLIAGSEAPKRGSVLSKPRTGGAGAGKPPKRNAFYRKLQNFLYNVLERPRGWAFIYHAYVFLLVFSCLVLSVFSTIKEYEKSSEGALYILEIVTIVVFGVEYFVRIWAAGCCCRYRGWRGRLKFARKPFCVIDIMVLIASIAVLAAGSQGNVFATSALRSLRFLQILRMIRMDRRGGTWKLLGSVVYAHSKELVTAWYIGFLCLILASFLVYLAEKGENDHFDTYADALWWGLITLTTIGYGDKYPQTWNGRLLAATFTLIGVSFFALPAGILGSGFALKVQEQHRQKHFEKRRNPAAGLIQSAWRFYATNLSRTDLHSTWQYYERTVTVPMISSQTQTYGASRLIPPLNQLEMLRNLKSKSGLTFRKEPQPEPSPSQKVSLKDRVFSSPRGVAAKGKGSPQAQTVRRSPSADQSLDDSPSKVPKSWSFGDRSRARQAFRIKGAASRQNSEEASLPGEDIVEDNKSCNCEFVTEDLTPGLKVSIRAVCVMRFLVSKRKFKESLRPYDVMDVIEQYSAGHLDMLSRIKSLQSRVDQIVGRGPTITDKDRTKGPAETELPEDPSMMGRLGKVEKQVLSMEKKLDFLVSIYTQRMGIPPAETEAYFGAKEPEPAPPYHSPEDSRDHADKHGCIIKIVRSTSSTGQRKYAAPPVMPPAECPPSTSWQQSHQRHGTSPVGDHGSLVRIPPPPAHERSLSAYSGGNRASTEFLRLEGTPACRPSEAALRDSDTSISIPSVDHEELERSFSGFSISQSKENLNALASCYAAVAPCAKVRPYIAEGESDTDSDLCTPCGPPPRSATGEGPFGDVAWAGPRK

[4] = molecular target: Potassium voltage-gated channel subfamily KQT member 1 (Homo sapiens) (UniProt P51787); experiment: KCNQ1 channel current potentiators, confirmation, orthogonal assay for KCNQ1 potentiator project, IonWorks patch clamp, KCNQ1-CHO cells (AID 493184;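 active = current rise at least 3 SD above the untreated control mean in each of two repeat wells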;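 as to current potentiation: percent change of the same well's current before compound addition so 0% = no change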); conditions: automated patch clamp current, at 10 µM; hits give high values
Summary of the method: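 Probe or stimulus: depolarizing pulse to +40 mV from -90 mV; Material: CHO cells carrying KCNQ1; Compound: one dose, 10 µM final; Signal: automated voltage clamp, amphotericin B perforated patch; Read-out basis: percent current increase versus pre-compound level; Buffer or medium: pH 7.4 external bath; Replication: duplicates.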

SMILES | outcome [1] | outcome [2] | outcome [3] | outcome [4] | activation [1] | potentiation [2] | potentiation [3] | current potentiation [4]
CNC(=O)c1nnsc1S(=O)c1ccc(Cl)cc1 (stereo not given) | inactive | inactive | inactive | inactive |  |  |  | 
CN(C)/C=N/S(=O)(=O)c1cccn1-c1ncc(C(F)(F)F)cc1Cl | inactive | inactive | inactive | inactive |  |  |  | 
CCCCn1c(=S)[nH]c2ccccc2c1=O |  |  |  | inactive | 160% (active) | 50.5% (active) | 187% (active) | 
CC(/C=N/n1c(-c2ccc(Cl)cc2)n[nH]c1=S)=C\c1ccco1 | inactive |  | inactive | inactive |  | 28% (active) |  | 
C=CCNC(=S)Nc1sc2c(c1C(=O)OCC)CC(C(C)C)OC2 (stereo not given) |  |  |  | inactive | 268% (active) | 132% (active) | 246% (active) | 
S=c1nc[nH]c2c1cnn2-c1ccccc1 |  |  |  | inactive | 168% (active) | 29.5% (active) | 222% (active) | 
CCCCCn1c(=O)c(F)cn(Cc2ccc(OC)c([N+](=O)[O-])c2)c1=O | inactive | inactive | inactive | inactive |  |  |  | 
CCOC(=O)c1sc(NC(=S)NC(=O)c2ccco2)nc1C |  |  |  | inactive | 142% (active) | 37% (active) | 157% (active) | 
COc1cc(/C=C2\C(=O)N(C)C(=S)N2C)ccc1O | inactive | inactive | inactive | inactive |  |  |  | 
Cc1ccc(/C(O)=C/C(=O)C(=O)NC23CC4CC(CC(C4)C2)C3)cc1 |  |  |  | inactive | 284% (active) | 167% (active) | 367% (active) | 
Cc1[nH]n(C(N)=S)c(=O)c1N=Nc1ccc2ccccc2c1 |  |  |  | inactive | 150% (active) | 238% (active) | 628% (active) | 
CCOC(=O)c1oc2c(CN3CCCCC3C)c(O)ccc2c(=O)c1-c1ccc(OC)c(OC)c1 (stereo not given) | inactive | inactive | inactive | inactive |  |  |  | 
O=C(NC(=S)Nc1cccc(Cl)c1N1CCCCC1)c1ccco1 |  |  |  | inactive | 156% (active) | 148% (active) | 178% (active) | 
C#CCOCCOCCOCCNc1nc(N2CCN(C(=O)C([C@@H](C)CC)n3cc(C(N)Cc4ccc(O)cc4)nn3)CC2)nc(N2CCN(C(=O)[C@H](CCC(=O)O)n3cc(C(N)CC(C)C)nn3)CC2)n1 (stereo not given in full) | inactive | inactive | inactive | inactive |  |  |  | 
CC(=O)NC(NC(C)=O)c1ccc(N(C)C)cc1 | inactive | inactive | inactive | inactive |  |  |  | 
O=C(c1c[nH]c(C(=O)C(Cl)(Cl)Cl)c1)c1ccc(F)cc1Cl |  |  |  | inactive | 145% (active) | 47% (active) | 160% (active) | 
CCN1C(=O)/C(=C/c2ccc(OCc3ccc(C(=O)O)cc3)c(Cl)c2)NC1=S |  | inactive |  | inactive | 136% (active) |  | 168% (active) | 
Cc1ccc(S(=O)(=O)NCC(c2ccc3c(c2)OCO3)N2CCOCC2)cc1 (stereo not given) | inactive | inactive | inactive | inactive |  |  |  | 
CCC(Oc1ccc(Cl)cc1)C(=O)N1CC(=O)Nc2ccccc21 (stereo not given) | inactive | inactive | inactive | inactive |  |  |  | 
Cc1cc(C)n(/N=C/c2cc(Cl)cc(Cl)c2O)c(=O)c1 | inactive | inactive | inactive | inactive |  |  |  | 

SMILES | outcome [1] | outcome [2] | outcome [3] | outcome [4] | activation [1] | potentiation [2] | potentiation [3] | current potentiation [4]
S=c1nc(Cc2ccccc2)[nH]c2ccccc12 |  |  |  | inactive | 280% (active) | 110% (active) | 415% (active) | 
CC1Cc2ccccc2N1C(=S)NC(=O)c1cccc(Br)c1 (stereo not given) |  |  |  | inactive | 726% (active) | 224% (active) | 576% (active) | 
O=C(NCC1CCCO1)c1ccc2c(c1)S(=O)(=O)c1ccccc1C2=O (stereo not given) | inactive | inactive | inactive | inactive |  |  |  | 
COc1ccc(OC)c(S(=O)(=O)CC(O)CS(=O)(=O)c2ccccc2)c1 (stereo not given) | inactive | inactive | inactive | inactive |  |  |  | 
O=C(NCc1ccco1)C1CC(c2ccc(Cl)cc2)=NO1 (stereo not given) | inactive | inactive | inactive | inactive |  |  |  | 
O=C(CN1C2=NCCCN2c2ccccc21)c1ccc2c(c1)OCO2 | inactive | inactive | inactive | inactive |  |  |  | 
Cc1ccc(-n2cnnn2)c2cccnc12 | inactive | inactive | inactive | inactive |  |  |  | 
O=C(NC(=S)Nc1nc(-c2ccccc2)cs1)c1ccco1 | inactive |  | inactive | inactive |  | 48.5% (active) |  | 
O=P(CCCCCCCCCP(=O)(c1ccccc1)c1ccccc1)(c1ccccc1)c1ccccc1 |  |  |  | inactive | 256% (active) | 96.5% (active) | 327% (active) | 
O=c1c2c3c(sc2[nH]c(=S)n1Cc1ccco1)CCC3 |  |  |  | inactive | 264% (active) | 108% (active) | 289% (active) | 
CN(CC(=O)NCCc1ccc(F)cc1)Cc1cccc(Cl)c1 | inactive | inactive | inactive | inactive |  |  |  | 
Cc1noc(C)c1CSc1ncnc2sc3c(c12)CCCCC3 |  |  |  | inactive | 175% (active) | 60% (active) | 178% (active) | 
Cc1cccc(Nc2ccccc2C(=O)OCC(=O)N(C)C2CCS(=O)(=O)C2)c1C (stereo not given) | inactive | inactive | inactive | inactive |  |  |  | 
N=c1ncn(Cc2ccccc2)c2nc(SCCOc3ccccc3)[nH]c12 | inactive | inactive | inactive | inactive |  |  |  | 
Cc1ccccc1-n1c(C)cc(/C=N/NC(=O)c2ccncc2)c1C | inactive |  |  | inactive |  | 25% (active) | 165% (active) | 
Cc1cc(NC(=O)CSc2cn(CCNC(=O)c3ccc(F)cc3)c3ccccc23)no1 | inactive | inactive | inactive | inactive |  |  |  | 
Cn1nccc1C(=O)NC(=S)Nc1cc(Cl)cc(Cl)c1 |  |  |  | inactive | 141% (active) | 20.5% (active) | 178% (active) | 
Oc1c(Cl)cc(Cl)c2cccnc12 |  |  |  | inactive | 148% (active) | 67% (active) | 211% (active) | 
COc1ccc(OC)c(S(=O)(=O)Nc2ccc3c(c2)N(C(C)=O)CCC3)c1 | inactive | inactive | inactive | inactive |  |  |  | 
O=C(CCC(=O)c1ccc(F)cc1)Nc1cc(Cl)cc(Cl)c1 | inactive | inactive | inactive | inactive |  |  |  | 

SMILES | outcome [1] | outcome [2] | outcome [3] | outcome [4] | activation [1] | potentiation [2] | potentiation [3] | current potentiation [4]
O=C(Nc1nccs1)c1ccc(-c2ccc(F)c(Cl)c2)o1 | inactive | inactive | inactive | inactive |  |  |  | 
C/C(=N\NC(=O)c1cc2ccccc2cc1O)c1ccccn1 |  |  |  |  | 157% (active) | 38.5% (active) | 169% (active) | 21.5% (active)
COc1ccc(NC(=O)CN(C)C(=O)c2ccc(N3CCOCC3)c([N+](=O)[O-])c2)cc1 |  |  |  | inactive | 151% (active) | 22% (active) | 186% (active) | 
C=CCN1C(=O)C(CC(=O)NCC)SC1=Nc1ccc(S(N)(=O)=O)cc1 (stereo not given) | inactive | inactive | inactive | inactive |  |  |  | 
CCOC(=O)Cc1csc(NC(=S)NC(=O)c2ccccc2Br)n1 |  |  |  | inactive | 233% (active) | 51% (active) | 239% (active) | 
CC(=O)Nc1nc2c(F)cccc2s1 | inactive | inactive | inactive | inactive |  |  |  | 
Cc1ccc(/C=N/Nc2nc(C(C)(C)C)cs2)o1 | inactive | inactive | inactive | inactive |  |  |  | 
O=C(NCc1cccc(Cl)c1)c1cccc(OC2CCN(C(=O)C3CC3)CC2)c1 | inactive | inactive | inactive | inactive |  |  |  | 
Cc1ccc2nsnc2c1S(=O)(=O)Nc1cccc2nsnc12 |  |  |  | inactive | 143% (active) | 26% (active) | 174% (active) | 
COCCCn1c(=S)[nH]c2c(sc3ccccc32)c1=O |  |  |  | inactive | 176% (active) | 69.5% (active) | 160% (active) | 
Cc1cccc(-c2n[nH]c(=S)n2/N=C/c2cccs2)c1 |  |  |  | inactive | 138% (active) | 22.5% (active) | 149% (active) | 
CS(=O)(=O)c1ccc(C(=O)OCc2nnc(-c3ccc(Cl)cc3)o2)cc1[N+](=O)[O-] | inactive |  |  | inactive |  | 30.5% (active) | 144% (active) | 
Cc1ccccc1OCC(=O)N=Nc1c(O)n(C)c2ccccc12 |  |  |  | inactive | 188% (active) | 42% (active) | 188% (active) | 
OC1(c2ccc(Br)cc2)CCNCC1 | inactive | inactive | inactive | inactive |  |  |  | 
Cc1ccc(C(=O)NNC(=O)CCCCC(=O)NNC(=O)c2ccc(C)cc2)cc1 | inactive | inactive | inactive | inactive |  |  |  | 
COc1ccc2nc(NC(=S)NC(=O)c3ccco3)sc2c1 | inactive |  |  | inactive |  | 42% (active) | 175% (active) | 
CSc1ccccc1C(=O)NC1CCCc2ccccc21 (stereo not given) | inactive | inactive | inactive | inactive |  |  |  | 
CCCC(=O)Nc1cc(Cl)ccc1N1CCN(C(=O)CC)CC1 | inactive | inactive | inactive | inactive |  |  |  | 
CCOC(=O)C1CCN(C(=O)COc2cc(C)c(Br)c(C)c2)CC1 | inactive | inactive | inactive | inactive |  |  |  | 
COc1ccccc1CNCc1cccc(Oc2ccccc2)c1 | inactive | inactive | inactive | inactive |  |  |  | 
